Laboratory results reported in ChEMBL document CHEMBL3779833, “Hydroxyurea derivatives of irofulven with improved antitumor efficacy” (Bioorg Med Chem Lett, 2016).
pIC50: −log10 of the molar value. The source made the active and inactive calls. The calls are words filed in the database; no cut-off is given here.

Key:
A498 = experiment: Cytotoxicity against human A498 cells after 48 hrs by sulforhodamine B assay; type: functional, cell-based; conditions: A498, 48 h
MCF7 = experiment: Cytotoxicity against human MCF7 cells after 48 hrs by sulforhodamine B assay; type: functional, cell-based; conditions: MCF7, 48 h
EKVX = experiment: Cytotoxicity against human EKVX cells after 48 hrs by sulforhodamine B assay; type: functional, cell-based
NCI-H226 = experiment: Cytotoxicity against human NCI-H226 cells after 48 hrs by sulforhodamine B assay; type: functional, cell-based; conditions: NCI-H226, 48 h
M14 = experiment: Cytotoxicity against human M14 cells after 48 hrs by sulforhodamine B assay; type: functional, cell-based; conditions: M14, 48 h
[1] = Cytotoxicity against human BT549 cells after 48 hrs by sulforhodamine B assay; type: functional, cell-based; conditions: BT-549, 48 h
[2] = Cytotoxicity against human SF295 cells after 48 hrs by sulforhodamine B assay; type: functional, cell-based; conditions: SF-295, 48 h
[3] = Cytotoxicity against human SF539 cells after 48 hrs by sulforhodamine B assay; type: functional, cell-based; conditions: SF-539, 48 h
[4] = Cytotoxicity against human RXF393 cells after 48 hrs by sulforhodamine B assay; type: functional, cell-based; conditions: RXF 393, 48 h
[5] = Cytotoxicity against human OVCAR5 cells after 48 hrs by sulforhodamine B assay; type: functional, cell-based; conditions: OVCAR-5, 48 h
KM12 = experiment: Cytotoxicity against human KM12 cells after 48 hrs by sulforhodamine B assay; type: functional, cell-based; conditions: KM12, 48 h
[6] = Cytotoxicity against human UACC257 cells after 48 hrs by sulforhodamine B assay; type: functional, cell-based; conditions: UACC-257, 48 h
ACHN = experiment: Cytotoxicity against human ACHN cells after 48 hrs by sulforhodamine B assay; type: functional, cell-based
SK-MEL-5 = experiment: Cytotoxicity against human SK-MEL-5 cells after 48 hrs by sulforhodamine B assay; type: functional, cell-based; conditions: SK-MEL-5, 48 h
HT-29 = experiment: Cytotoxicity against human HT-29 cells after 48 hrs by sulforhodamine B assay; type: functional, cell-based; conditions: HT-29, 48 h
[7] = Cytotoxicity against human HOP62 cells after 48 hrs by sulforhodamine B assay; type: functional, cell-based; conditions: HOP-62, 48 h
[8] = Cytotoxicity against human SF268 cells after 48 hrs by sulforhodamine B assay; type: functional, cell-based; conditions: SF-268, 48 h
[9] = Cytotoxicity against human Caki1 cells after 48 hrs by sulforhodamine B assay; type: functional, cell-based; conditions: CAKI-1, 48 h
SK-MEL-28 = experiment: Cytotoxicity against human SK-MEL-28 cells after 48 hrs by sulforhodamine B assay; type: functional, cell-based; conditions: SK-MEL-28, 48 h
[10] = Cytotoxicity against human OVCAR4 cells after 48 hrs by sulforhodamine B assay; type: functional, cell-based; conditions: OVCAR-4, 48 h
[11] = Cytotoxicity against human CHRF-288-11 cells after 48 hrs by trypan blue exclusion assay; type: cell-based
Procedure, shortened: (§1)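 Cells exposed to drug for 48 h; growth measured by trypan blue exclusion. IC50 is the concentration giving 50% growth inhibition; values reported in nM.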

[12] = Cytotoxicity against human OVCAR3 cells after 48 hrs by sulforhodamine B assay; type: functional, cell-based; conditions: OVCAR-3, 48 h
[13] = Cytotoxicity against human HCT116 cells after 48 hrs by sulforhodamine B assay; type: functional, cell-based; conditions: HCT-116, 48 h
SN12C = experiment: Cytotoxicity against human SN12C cells after 48 hrs by sulforhodamine B assay; type: functional, cell-based
786-0 = experiment: Cytotoxicity against human 786-0 cells after 48 hrs by sulforhodamine B assay; type: functional, cell-based; conditions: 786-0, 48 h
[14] = Cytotoxicity against human OVCAR8 cells after 48 hrs by sulforhodamine B assay; type: functional, cell-based; conditions: OVCAR-8, 48 h
Malme-3M = experiment: Cytotoxicity against human MALME-3M cells after 48 hrs by sulforhodamine B assay; type: functional, cell-based
[15] = Cytotoxicity against human PC3 cells after 48 hrs by sulforhodamine B assay; type: functional, cell-based; conditions: PC-3, 48 h
[16] = Cytotoxicity against human Hs 578T cells after 48 hrs by sulforhodamine B assay; type: functional, cell-based
MV522 = experiment: Antitumor activity against human MV522 cells xenografted in Balb/c nu/nu mouse assessed as inhibition of tumor growth at 10 mg/kg, ip administered thrice a week for 3 weeks; type: functional, organism-based
Procedure, shortened: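 MV522 tumour xenografts in Balb/c nu/nu mice; drugs given intraperitoneally 3 times a week for 3 consecutive weeks at 10 mg/kg, the dose compared across agents; N = 8 per group.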

[17] = Cytotoxicity against human SW620 cells after 48 hrs by sulforhodamine B assay; type: functional, cell-based; conditions: SW-620, 48 h
[18] = Cytotoxicity against human HOP92 cells after 48 hrs by sulforhodamine B assay; type: functional, cell-based; conditions: HOP-92, 48 h
[19] = Cytotoxicity against human MV522 cells after 48 hrs by trypan blue exclusion assay; type: functional, cell-based; conditions: MV522, 48 h; procedure, shortened: as §1
[20] = Cytotoxicity against human COLO205 cells after 48 hrs by sulforhodamine B assay; type: functional, cell-based; conditions: COLO 205, 48 h
T47D = experiment: Cytotoxicity against human T47D cells after 48 hrs by sulforhodamine B assay; type: functional, cell-based
NCI-H322M = experiment: Cytotoxicity against human NCI-H322M cells after 48 hrs by sulforhodamine B assay; type: functional, cell-based
[21] = Cytotoxicity against human IGROV1 cells after 48 hrs by sulforhodamine B assay; type: functional, cell-based; conditions: IGROV-1, 48 h
[22] = Selectivity index, ratio of IC50 for human CHRF-288-11 cells to IC50 for human MV522 cells; type: functional
Procedure, shortened: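 Ratio of the IC50 in megakaryocytic CHRF 288-11 (non-target) cells to the IC50 in MV522 adenocarcinoma (target) cells.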

[23] = Cytotoxicity against human SKOV3 cells after 48 hrs by sulforhodamine B assay; type: functional, cell-based; conditions: SK-OV-3, 48 h
U-251 = experiment: Cytotoxicity against human U251 cells after 48 hrs by sulforhodamine B assay; type: functional, cell-based; conditions: U-251, 48 h
[24] = Cytotoxicity against human HCC2998 cells after 48 hrs by sulforhodamine B assay; type: functional, cell-based; conditions: HCC 2998, 48 h
[25] = Cytotoxicity against human TK10 cells after 48 hrs by sulforhodamine B assay; type: functional, cell-based; conditions: TK-10, 48 h
SK-MEL-2 = experiment: Cytotoxicity against human SK-MEL-2 cells after 48 hrs by sulforhodamine B assay; type: functional, cell-based; conditions: SK-MEL-2, 48 h
[26] = Cytotoxicity against human NCI-ADR-RES cells after 48 hrs by sulforhodamine B assay; type: functional, cell-based
[27] = Cytotoxicity against human LOXIMVI cells after 48 hrs by sulforhodamine B assay; type: functional, cell-based; conditions: LOX IMVI
[28] = Cytotoxicity against human HCT15 cells after 48 hrs by sulforhodamine B assay; type: functional, cell-based; conditions: HCT-15, 48 h
[29] = Cytotoxicity against human SNB75 cells after 48 hrs by sulforhodamine B assay; type: functional, cell-based; conditions: SNB-75, 48 h
MDA-MB-435 = experiment: Cytotoxicity against human MDA-MB-435 cells after 48 hrs by sulforhodamine B assay; type: functional, cell-based; conditions: MDA-MB-435, 48 h
NCI-H522 = experiment: Cytotoxicity against human NCI-H522 cells after 48 hrs by sulforhodamine B assay; type: functional, cell-based; conditions: NCI-H522, 48 h
MDA-MB-231 = experiment: Cytotoxicity against human MDA-MB-231 cells after 48 hrs by sulforhodamine B assay; type: functional, cell-based; conditions: MDA-MB-231, 48 h
[30] = Cytotoxicity against human UO31 cells after 48 hrs by sulforhodamine B assay; type: functional, cell-based; conditions: UO-31, 48 h
[31] = Cytotoxicity against human SNB19 cells after 48 hrs by sulforhodamine B assay; type: functional, cell-based; conditions: SNB-19, 48 h
NCI-H460 = experiment: Cytotoxicity against human NCI-H460 cells after 48 hrs by sulforhodamine B assay; type: functional, cell-based; conditions: NCI-H460, 48 h, read-out: pIC50 (converted)
A549 = experiment: Cytotoxicity against human A549 cells after 48 hrs by sulforhodamine B assay; type: functional, cell-based; conditions: A549, 48 h, read-out: pIC50 (converted)
[32] = Cytotoxicity against human DU145 cells after 48 hrs by sulforhodamine B assay; type: functional, cell-based; conditions: DU-145, 48 h, read-out: pIC50 (converted)
NCI-H23 = experiment: Cytotoxicity against human NCI-H23 cells after 48 hrs by sulforhodamine B assay; type: functional, cell-based; conditions: NCI-H23, 48 h

With `CC1=C(CO)C2=C(C)C3(CC3)[C@@](C)(O)C(=O)C2=C1` [IROFULVEN] as the molecule, how does the pIC50 (A498) read?
Its pIC50 is 6.70.

And the pIC50 (MCF7)?
Its pIC50 is 6.60.

And the pIC50 (EKVX)?
Its pIC50 is 6.70.

What about the pIC50 (NCI-H226) of the same molecule?
The pIC50 was 6.70.

What about the pIC50 (M14) of the same molecule?
Its pIC50 is 6.60.

What about the pIC50 [1] of the same molecule?
Its pIC50 is 6.50.

What about the pIC50 [2] of the same molecule?
Its pIC50 is 6.50.

What about the pIC50 [3] of the same molecule?
The pIC50 was 6.80.

And the pIC50 [4]?
The pIC50 was 7.30.

And the pIC50 [5]?
The pIC50 was 6.80.

And the pIC50 (KM12)?
Its pIC50 is 6.20.

What about the pIC50 [6] of the same molecule?
The pIC50 was 6.60.

What about the pIC50 (ACHN) of the same molecule?
The pIC50 was 6.60.

And the pIC50 (SK-MEL-5)?
The pIC50 was 6.80.

And the pIC50 (HT-29)?
The pIC50 was 6.60.

And the pIC50 [7]?
The pIC50 was 6.80.

What about the pIC50 [8] of the same molecule?
The pIC50 was 6.60.

And the pIC50 [9]?
Its pIC50 is 6.60.

What about the pIC50 (SK-MEL-28) of the same molecule?
The pIC50 was 6.20.

What about the pIC50 [10] of the same molecule?
Its pIC50 is 6.60.

And the pIC50 [11]?
The pIC50 was 6.54.

What about the pIC50 [12] of the same molecule?
Its pIC50 is 6.60.

And the pIC50 [13]?
The pIC50 was 6.70.

What about the pIC50 (SN12C) of the same molecule?
The pIC50 was 6.40.

What about the pIC50 (786-0) of the same molecule?
The pIC50 was 6.70.

What about the pIC50 [14] of the same molecule?
Its pIC50 is 6.70.

What about the pIC50 (Malme-3M) of the same molecule?
Its pIC50 is 6.70.

And the pIC50 [15]?
The pIC50 was 6.60.

What about the pIC50 [16] of the same molecule?
Its pIC50 is 6.50.

What about the TGI (MV522) of the same molecule?
Its TGI is “Active”.

And the pIC50 [17]?
Its pIC50 is 6.20.

And the pIC50 [18]?
Its pIC50 is 6.50.

What about the pIC50 [19] of the same molecule?
The pIC50 was 7.15.

And the pIC50 [20]?
The pIC50 was 6.80.

And the pIC50 (T47D)?
Its pIC50 is 6.70.

What about the pIC50 (NCI-H322M) of the same molecule?
Its pIC50 is 6.60.

What about the pIC50 [21] of the same molecule?
Its pIC50 is 6.80.

And the “Ratio IC50” value [22]?
The value was 4.1.

What about the pIC50 [23] of the same molecule?
Its pIC50 is 6.60.

What about the pIC50 (U-251) of the same molecule?
The pIC50 was 6.50.

What about the pIC50 [24] of the same molecule?
Its pIC50 is 6.80.

And the pIC50 [25]?
The pIC50 was 6.60.

And the pIC50 (SK-MEL-2)?
The pIC50 was 6.70.

What about the pIC50 [26] of the same molecule?
The pIC50 was 6.60.

What about the pIC50 [27] of the same molecule?
The pIC50 was 6.20.

And the pIC50 [28]?
The pIC50 was 6.50.

And the pIC50 [29]?
Its pIC50 is 6.70.

And the pIC50 (MDA-MB-435)?
The pIC50 was 5.80.

What about the pIC50 (NCI-H522) of the same molecule?
The pIC50 was 6.80.

And the pIC50 (MDA-MB-231)?
Its pIC50 is 6.50.

What about the pIC50 [30] of the same molecule?
The pIC50 was 6.70.

And the pIC50 [31]?
Its pIC50 is 6.50.

What about the IC50 (NCI-H460) of the same molecule?
The IC50 was < 0.0501 µM.

And the IC50 (A549)?
The IC50 was < 0.126 µM.

What about the IC50 [32] of the same molecule?
The IC50 was < 0.1 µM.

What about the pIC50 (NCI-H23) of the same molecule?
Its pIC50 is 7.10.

With `NC(=O)NO` [HYDROXYUREA] as the molecule, how does the pIC50 [19] read?
The pIC50 was < 3.19.
